One block for each compound: values may come before it.
Tests used:
[1] = biological target: Tyrosine-protein kinase BTK (Homo sapiens, UniProt Q06187); test: Inhibition of full length human wild type his-tagged BTK expressed in Sf9 cells using biotinylated peptide as substrate after 1 hr by Fluorescence assay
[2] = Selectivity ratio of IC50 for JAK2 (unknown origin) to IC50 for full length human wild type his-tagged BTK expressed in Sf9 cells
[3] = Selectivity ratio of IC50 for Flt3 (unknown origin) to IC50 for full length human wild type his-tagged BTK expressed in Sf9 cells
[4] = Selectivity ratio of IC50 for ITK (unknown origin) to IC50 for full length human wild type his-tagged BTK expressed in Sf9 cells
[5] = Aqueous solubility of the compound at pH 1; type: physicochemical
[6] = Half life in CD1 mouse at 30 mg/kg, ip; type: ADME, organism-based; parameters: dose 30 mg/kg, route intraperitoneal; conditions: in vivo
Outline: (§1)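 Mouse PK: single 30 mg/kg dose given IP as a Methocel suspension. Cmax, total AUC and t1/2 were taken from plasma exposure after dosing.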

[7] = Apparent permeability from apical to basolateral side of human Caco2 cells; type: ADME, cell-based; conditions: Caco-2
[8] = AUC (total) in CD1 mouse at 30 mg/kg, ip; type: ADME, organism-based; parameters: dose 30 mg/kg, route intraperitoneal; conditions: plasma; outline: as §1
[9] = Aqueous solubility of the compound at pH 6; type: physicochemical
[10] = Permeability of the compound by PAMPA; type: physicochemical; conditions: read-out: permeability
[11] = test system: Liver microsome; test: Stability in human liver microsomes assessed as compound remaining; type: ADME
[12] = Apparent permeability from basolateral to apical side of human Caco2 cells; type: ADME, cell-based; conditions: Caco-2
[13] = test system: Liver; test: Stability in mouse liver microsomes assessed as compound remaining; type: ADME
[14] = Cmax in CD1 mouse at 30 mg/kg, ip; type: ADME, organism-based; parameters: dose 30 mg/kg, route intraperitoneal; conditions: in vivo; outline: as §1
[15] = test system: Liver microsome; test: Stability in rat liver microsomes assessed as compound remaining; type: ADME

Tyrosine-protein kinase BTK, sequence (Q06187 whole entry): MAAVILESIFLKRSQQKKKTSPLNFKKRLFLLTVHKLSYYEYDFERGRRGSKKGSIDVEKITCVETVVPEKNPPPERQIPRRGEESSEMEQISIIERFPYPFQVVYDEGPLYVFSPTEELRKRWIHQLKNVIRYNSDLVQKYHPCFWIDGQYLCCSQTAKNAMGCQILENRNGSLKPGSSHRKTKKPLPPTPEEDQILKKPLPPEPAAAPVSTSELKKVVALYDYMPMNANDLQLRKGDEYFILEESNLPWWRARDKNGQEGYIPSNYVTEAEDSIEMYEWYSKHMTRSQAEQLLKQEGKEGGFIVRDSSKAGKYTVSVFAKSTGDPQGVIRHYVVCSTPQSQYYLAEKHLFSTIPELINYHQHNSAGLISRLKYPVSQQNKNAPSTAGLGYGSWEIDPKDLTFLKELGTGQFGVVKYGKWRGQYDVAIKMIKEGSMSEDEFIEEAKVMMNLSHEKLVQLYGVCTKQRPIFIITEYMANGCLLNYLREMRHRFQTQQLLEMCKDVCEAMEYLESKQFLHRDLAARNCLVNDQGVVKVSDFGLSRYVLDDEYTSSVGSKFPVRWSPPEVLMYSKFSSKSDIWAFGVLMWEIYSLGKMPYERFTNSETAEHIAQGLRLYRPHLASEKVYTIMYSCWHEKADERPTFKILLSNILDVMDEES

IC50 [1]: > 50 µM
SMILES: CC(C)(C)c1ccc(C(=O)Nc2cccc(-c3nccc(Nc4ccc(C(=O)N5CCOCC5)cc4)n3)c2)cc1

IC50 [1]: > 50 µM
SMILES: Cc1c(NC(=O)c2ccc(C(C)(C)C)cc2)cccc1-c1nc(Nc2ccc(C(=O)N3CCOCC3)cc2)c2ncn(CCCc3ccccc3)c2n1
Ratio IC50 [2]: 1
Ratio IC50 [3]: 0.1
Ratio IC50 [4]: 1

solubility [5]: < 1 µg/mL
half-life [6]: 4.3 h
Papp A→B [7]: < 1.5 ×10⁻⁶ cm/s
AUC [8]: 32.5 µM·h
solubility [9]: < 1 µg/mL
Papp [10]: 40.3 ×10⁻⁶ cm/s
Stability [11]: 14%
Papp B→A [12]: < 1.5 ×10⁻⁶ cm/s
Stability [13]: 68%
Cmax [14]: 3.8 µM
Stability [15]: 36%
SMILES: Cc1c(NC(=O)c2ccc(C(C)(C)C)cc2)cccc1-c1nc(Nc2ccc(C(=O)N3CCOCC3)cc2)c2nc[nH]c2n1

IC50 [1]: 0.15 µM
SMILES: Cn1cnc2c(Nc3ccc(C(=O)N4CCOCC4)cc3)nc(-c3cccc(NC(=O)c4ccc(C(C)(C)C)cc4)c3)cc21

IC50 [1]: > 50 µM
SMILES: CC(C)(C)c1ccc(C(=O)Nc2cccc(-c3nc(Nc4ccc(C(=O)N5CCOCC5)cc4)c4cccn4n3)c2)cc1

Source: ChEMBL document CHEMBL3259754, “Purine derivatives as potent Bruton's tyrosine kinase (BTK) inhibitors for autoimmune diseases” (Bioorg Med Chem Lett, 2014)
